Measured values reported in ChEMBL document CHEMBL1914431, “Discovery of a novel series of nonacidic benzofuran EP1 receptor antagonists” (Bioorg Med Chem Lett, 2011).
Values after ≈ are worked out from the molar mass of the structure shown. Active and inactive are the calls of the source. The rule behind the calls is not given here.

What was measured:
[1] = molecular target: T1, Prostaglandin E2 receptor EP1 subtype (Homo sapiens, UniProt P34995); experiment: Displacement of [3H]GW875240X from human prostanoid EP1 receptor expressed in CHO-K1 cells after 45 mins by topcount liquid scintillation counting; assay type: cell-based
T1 sequence (P34995 whole entry): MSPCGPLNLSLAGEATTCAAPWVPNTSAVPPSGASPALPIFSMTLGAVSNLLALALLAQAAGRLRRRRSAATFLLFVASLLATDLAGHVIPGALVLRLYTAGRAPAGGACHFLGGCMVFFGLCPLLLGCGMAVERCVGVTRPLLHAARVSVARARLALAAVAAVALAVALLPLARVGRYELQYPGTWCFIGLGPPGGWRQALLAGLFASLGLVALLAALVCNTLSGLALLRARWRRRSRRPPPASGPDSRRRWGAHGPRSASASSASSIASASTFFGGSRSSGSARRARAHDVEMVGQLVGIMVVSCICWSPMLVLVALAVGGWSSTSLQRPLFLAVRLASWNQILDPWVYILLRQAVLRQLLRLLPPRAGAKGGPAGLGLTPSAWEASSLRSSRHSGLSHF
Outline: (§1)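 Radioligand binding at the EP1 receptor. Either [3H]-GW875240X or [3H]-PGE2 is the displaced ligand. Values are pIC50, means of at least three experiments.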

[2] = molecular target: T1, Prostaglandin E2 receptor EP1 subtype; experiment: Displacement of [3H]PGE2 from human prostanoid EP1 receptor expressed in CHO-K1 cells after 30 mins by topcount liquid scintillation counting; assay type: cell-based; outline: as §1
Liver microsomes = experiment: Intrinsic clearance in human liver microsomes; assay type: ADME, Microsome
[3] = Solubility of the compound in water after 1 hr; assay type: physicochemical
Outline: (§2)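 Solubility is measured after 1 h in water, SGF, FaSSIF and FeSSIF, in µg/mL.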

[4] = Solubility of the compound in simulated gastric fluid after 1 hr; assay type: physicochemical; outline: as §2
[5] = Solubility of the compound in fasted state simulated intestinal fluid after 1 hr; assay type: physicochemical; outline: as §2
[6] = Lipophilicity, log D of compound at pH 7.4 by shake flask method; assay type: physicochemical; details: buffer
Outline: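 Log D is determined by the shake flask method at pH 7.4.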

[7] = Blood clearance in rat at 1 mg/kg, iv; assay type: ADME, organism-based; parameters: dose 1 mg/kg, route intravenous
[8] = Volume of distribution at steady state in rat at 1 mg/kg, iv; assay type: ADME, organism-based; parameters: dose 1 mg/kg, route intravenous; details: in vivo, read-out: Vdss
[9] = Half life in rat at 1 mg/kg, iv; assay type: ADME, organism-based; parameters: dose 1 mg/kg, route intravenous; details: in vivo
Rattus norvegicus [10] = experiment: Analgesic activity in rat assessed as reversal of complete Freund's adjuvant-induced inflammatory pain at 10 mg/kg, po after 1 hr post dose; assay type: functional
Outline: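 Rat CFA inflammatory pain model. Oral dosing in 1% methylcellulose. Hypersensitivity reversal is read by weight bearing, at 1 h post-dose. The 5 mg/kg study was also read at 3 h. Dose-response groups were 3, 10 and 30 mg/kg, or 1, 3 and 10 mg/kg, with ED50 derived. Celecoxib at 10 mg/kg po served as the standard.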

Blood = experiment: Fraction unbound in blood of po dosed rat complete Freund's adjuvant-induced inflammatory pain model; assay type: ADME, organism-based; details: in vivo
[11] = Ratio of drug level in brain to blood in rat complete Freund's adjuvant-induced inflammatory pain model at 10 mg/kg, po after 1 hr; assay type: ADME, organism-based; parameters: dose 10 mg/kg, route oral; details: read-out: BBR
Outline: (§3)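 Blood and brain samples are taken from CFA rats after oral dosing in 1% methylcellulose. Sampling is at 1 h post-dose, and at 3 h in the 5 mg/kg study. Concentrations are in µM or nM, n = 7 or n = 6 for blood and n = 3 for brain. The brain:blood ratio is calculated from the same rats.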

[12] = Drug level in brain of rat complete Freund's adjuvant-induced inflammatory pain model at 10 mg/kg, po after 1 hr; assay type: ADME, organism-based; parameters: dose 10 mg/kg, route oral; details: read-out: Drug uptake; outline: as §3
Rattus norvegicus [13] = experiment: Analgesic activity in rat chronic joint pain model at 30 mg/kg, po bid; assay type: functional, organism-based; parameters: dose 30 mg/kg
Outline: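 Rat joint pain model of chronic inflammatory pain. Oral dosing b.i.d. at 1, 3, 10 and 30 mg/kg, or at 0.3, 1, 3 and 10 mg/kg. Reversal of hypersensitivity is scored, with statistical significance testing, and ED50 is calculated.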

[14] = Drug level in blood of rat complete Freund's adjuvant-induced inflammatory pain model at 10 mg/kg, po after 1 hr; assay type: ADME, organism-based; parameters: dose 10 mg/kg, route oral; details: read-out: Drug uptake; outline: as §3
Brain = experiment: Fraction unbound in brain of po dosed rat complete Freund's adjuvant-induced inflammatory pain model; assay type: ADME, organism-based; details: in vivo

With CCCc1cc2cc(Cl)cc(Cn3nc(C(=O)O)cc3C)c2o1 the IC50 [1] was 25.1 nM.
Cc1cc(C(=O)O)nn1Cc1cc(Cl)cc2cc(C3CCCCC3)oc12 gave an IC50 [1] of 3.98 nM.
For Cc1cc(C(=O)NC2CC2)nn1Cc1cc(Cl)cc2cc(-c3ccccc3)oc12, the IC50 [1] was 5.01 nM.
Cc1cc(C(=O)O)nn1Cc1cc(Cl)cc2oc(C(C)C)cc12 showed an IC50 [1] of 251 nM.
With Cc1cc(C(=O)NN2CCCCC2)nn1Cc1cc(Cl)cc2cc(C(C)C)oc12 the IC50 [2] was 100 nM.
For Cc1cc(C(=O)N[C@H]2CC[C@H](O)CC2)nn1Cc1cc(Cl)cc2cc(-c3ccccc3)oc12, the IC50 [1] was 7.94 nM.
In the case of Cc1cc(C(=O)NCC(O)C(F)(F)F)nn1Cc1cc(Cl)cc2cc(-c3ccccc3)oc12 (stereo not given), the IC50 [1] is reported as 25.1 nM.
In the case of Cc1cc(C(=O)NC2CCOCC2)nn1Cc1cc(Cl)cc2cc(C(C)C)oc12, the IC50 [2] is reported as 63.1 nM.
Cc1cc(C(=O)O)nn1Cc1cc(Cl)cn2cc(C(C)C)nc12 showed an IC50 [2] of 501 nM.
Cc1cc(C(=O)O)nn1Cc1cc(Cl)cc2cc(C3CC3)oc12 gave an IC50 [1] of 50.1 nM.
Cc1cc(NC(=O)C2CCN(CC(F)(F)F)CC2)nn1Cc1cc(Cl)cc2cc(-c3ccccc3)oc12 showed an IC50 [1] of 25.1 nM.
Cc1cc(NC(=O)C2(F)CCNCC2)nn1Cc1cc(Cl)cc2cc(-c3ccccc3)oc12 showed an IC50 [1] of 39.8 nM.
In the case of Cc1cc(C(=O)NN2CCOCC2)nn1Cc1cc(Cl)cc2cc(-c3ccccc3)oc12, the IC50 [1] is reported as 10 nM, the CL (Liver microsomes) is reported as 1.1 mL/min/g and the solubility at 1 h [3] is reported as 171 µg/mL (≈ 379 µM). The solubility at 1 h [4] was 227 µg/mL (≈ 503 µM), the solubility at 1 h [5] was 382 µg/mL (≈ 847 µM) and the logD [6] was 3. For the same molecule, the clearance [7] was 22 mL/min/kg, the Vd [8] was 3.5 L/kg and the half-life [9] was 2.1 h. It also gave an Activity (Rattus norvegicus [10]) of 49%, a Fu (Blood) of 0.662% and a Kp at 1 h [11] of 1.7. The concentration at 1 h [12] was 3.97 µM, the Activity (Rattus norvegicus [13]) was “Active” and the concentration at 1 h [14] was 2.34 µM. The Fu (Brain) was 0.17%.
Cc1cc(C(=O)NCC2CCNCC2)nn1Cc1cc(Cl)cc2cc(-c3ccccc3)oc12 showed an IC50 [1] of 20 nM.
Molecule CNCc1ccc(NC(=O)c2cc(C)n(Cc3cc(Cl)cc4cc(C(C)C)oc34)n2)cc1 has an IC50 [2] of 63.1 nM.
